Experimental data as given in ChEMBL document CHEMBL4706527, “Identification of novel quinoline analogues bearing thiazolidinones as potent kinase inhibitors for the treatment of colorectal cancer” (Eur J Med Chem, 2020).
Each block holds one compound with its values, some of them ahead of it. Active and inactive are the calls of the source. The rule behind the calls is not given here.

Legend:
HT-29 [1] = experiment: cells; details: Homo sapiens
HT-29 [2] = experiment: Antiproliferative activity against human HT-29 cells assessed as dead cells by measuring green fluorescent cells for 48 to 72 hrs by IncuCyte live-cell imaging assay; format: functional, cell-based
Procedure, shortened: (§1)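 HT-29 cells (5×10^3/well) in DMEM with 10% FBS, cultured 24 h at 37 °C, 5% CO2, then treated with graded concentrations of compound; 0.1% DMSO vehicle control. YOYO-1 iodide DNA dye added; green-fluorescent cells counted as dead, imaged every 2 h for 72 h in an IncuCyte system. Three replicates; mean ± SD of three independent experiments.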

HT-29 [3] = experiment: Cell cycle arrest in human HT-29 cells assessed as accumulation in G0/G1 phase at 0.3 ug/ml incubated for 48 hrs by propidium iodide base flow cytometry analysis (reference value: 71.6%); format: functional; details: dose 0.3 µg/ml
FHC [4] = experiment: Cytotoxicity aganist human FHC at 10 ug/ml measured after 72 hrs by IncuCyte live-cell imaging assay
[5] = target: Serine/threonine-protein kinase B-raf (Homo sapiens, UniProt P15056); experiment: Inhibition of B-Raf (unknown origin) by mobility shift assay
[6] = target: T1, Hepatocyte growth factor receptor (Homo sapiens, UniProt P08581); experiment: Inhibition of c-Met (unknown origin) using FAM-labelled peptide and ATP incubated for 10 mins by mobility shift assay relative to control
HT-29 [7] = experiment: Cell cycle arrest in human HT-29 cells assessed as accumulation in G0/G1 phase at 1 ug/ml incubated for 48 hrs by propidium iodide base flow cytometry analysis (reference value: 71.6%); format: functional; details: dose 1 µg/ml
[8] = target: T2, Tyrosine-protein kinase receptor UFO (Homo sapiens, UniProt P30530); experiment: Inhibition of AXL (unknown origin) using FAM-labelled peptide and ATP incubated for 10 mins by mobility shift assay
T2 sequence (P30530 whole entry): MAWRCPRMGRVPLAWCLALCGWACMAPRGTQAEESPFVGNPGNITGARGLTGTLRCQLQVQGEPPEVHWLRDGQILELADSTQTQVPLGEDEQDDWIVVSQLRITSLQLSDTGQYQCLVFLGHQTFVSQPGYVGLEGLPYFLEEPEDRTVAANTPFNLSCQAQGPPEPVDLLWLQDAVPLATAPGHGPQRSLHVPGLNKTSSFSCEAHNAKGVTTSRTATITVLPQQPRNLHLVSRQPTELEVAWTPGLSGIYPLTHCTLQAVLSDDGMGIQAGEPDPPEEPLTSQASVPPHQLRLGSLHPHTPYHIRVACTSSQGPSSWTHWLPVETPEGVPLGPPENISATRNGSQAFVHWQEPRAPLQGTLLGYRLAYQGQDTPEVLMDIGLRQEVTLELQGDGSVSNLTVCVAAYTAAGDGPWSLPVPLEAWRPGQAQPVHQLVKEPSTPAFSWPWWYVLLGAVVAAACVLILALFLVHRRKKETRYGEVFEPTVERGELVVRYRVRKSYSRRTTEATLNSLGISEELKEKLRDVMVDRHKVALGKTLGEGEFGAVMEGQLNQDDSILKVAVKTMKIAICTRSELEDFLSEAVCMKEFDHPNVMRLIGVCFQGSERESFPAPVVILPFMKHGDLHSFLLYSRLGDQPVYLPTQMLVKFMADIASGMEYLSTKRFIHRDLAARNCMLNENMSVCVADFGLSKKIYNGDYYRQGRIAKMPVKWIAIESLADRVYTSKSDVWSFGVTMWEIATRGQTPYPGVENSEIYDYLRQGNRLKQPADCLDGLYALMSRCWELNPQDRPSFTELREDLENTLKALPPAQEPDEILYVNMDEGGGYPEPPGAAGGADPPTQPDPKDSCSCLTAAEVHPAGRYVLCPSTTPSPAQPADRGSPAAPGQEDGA

HT-29 [9] = experiment: Cell cycle arrest in human HT-29 cells assessed as accumulation in S phase at 1 ug/ml incubated for 48 hrs by propidium iodide base flow cytometry analysis (reference value: 22.4%); format: functional; details: dose 1 µg/ml
HT-29 [10] = experiment: Cytotoxicity against human HT-29 cells assessed as reduction in cell viability at 5 ug/mL by MTT assay; format: functional, cell-based; details: dose 5.0 µg/ml
HT-29 [11] = experiment: Cell cycle arrest in human HT-29 cells assessed as accumulation in G2/M phase at 1 ug/ml incubated for 48 hrs by propidium iodide base flow cytometry analysis (reference value: 2.4%); format: functional; details: dose 1 µg/ml
HT-29 [12] = experiment: Antiproliferative activity against human HT-29 cells assessed as dead cells by measuring green fluorescent cells at 1 to 3 ug/mL by IncuCyte live-cell imaging assay; format: functional, cell-based
Procedure, shortened: as §1

[13] = target: Platelet-derived growth factor receptor alpha (Homo sapiens, UniProt P16234); experiment: Inhibition of PDGFR alpha (unknown origin) by mobility shift assay
HT-29 [14] = experiment: Cell cycle arrest in human HT-29 cells assessed as accumulation in S phase at 3 ug/ml incubated for 48 hrs by propidium iodide base flow cytometry analysis (reference value: 22.4%); format: functional; details: dose 3 µg/ml
HT-29 [15] = experiment: Cell cycle arrest in human HT-29 cells assessed as accumulation in G0/G1 phase at 3 ug/ml incubated for 48 hrs by propidium iodide base flow cytometry analysis (reference value: 71.6%); format: functional; details: dose 3 µg/ml
HT-29 [16] = experiment: Cell cycle arrest in human HT-29 cells assessed as accumulation in G2/M phase at 0.3 ug/ml incubated for 48 hrs by propidium iodide base flow cytometry analysis (reference value: 2.4%); format: functional; details: dose 0.3 µg/ml
HT-29 [17] = experiment: Cytotoxicity against human HT-29 cells assessed as reduction in cell viability measured after 36 hrs by MTT assay; format: functional, cell-based; details: dose 0.56-1.67 µg/ml
FHC [18] = experiment: Antiproliferative activity aganist human FHC at 10 ug/ml measured after 72 hrs by MTT assay; format: cell-based; details: at 10 µg/mL
HT-29 [19] = experiment: Cell cycle arrest in human HT-29 cells assessed as accumulation in S phase at 0.3 ug/ml incubated for 48 hrs by propidium iodide base flow cytometry analysis (reference value: 22.4%); format: functional; details: dose 0.3 µg/ml
HT-29 [20] = experiment: Cell cycle arrest in human HT-29 cells assessed as accumulation in G2/M phase at 3 ug/ml incubated for 48 hrs by propidium iodide base flow cytometry analysis (reference value: 2.4%); format: functional; details: dose 3 µg/ml
[21] = target: Proto-oncogene tyrosine-protein kinase Src (Homo sapiens, UniProt P12931); experiment: Inhibition of c-Src (unknown origin) using FAM-labelled peptide and ATP incubated for 10 mins by mobility shift assay
[22] = target: T1, Hepatocyte growth factor receptor; experiment: Inhibition of c-Met (unknown origin) using FAM-labelled peptide and ATP incubated for 10 mins by mobility shift assay
[23] = target: Macrophage-stimulating protein receptor (Homo sapiens, UniProt Q04912); experiment: Inhibition of Ron (unknown origin) using FAM-labelled peptide and ATP incubated for 10 mins by mobility shift assay
HT-29 [24] = experiment: Antiproliferative activity against human HT-29 cells assessed as dead cells by measuring green fluorescent cells at 5 ug/mL for 72 hrs by IncuCyte live-cell imaging assay; format: functional, cell-based; details: dose 5.0 µg/ml
Procedure, shortened: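 HT-29 cells (5×10^3 per well) in DMEM with 10% FBS at 37 °C, 5% CO2; compound added after 24 h culture. YOYO-1 iodide added, green-fluorescent cells counted as dead; live-cell imaging every 2 h for 72 h; three replicates; mean ± SD of three independent experiments.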

[25] = target: Insulin-like growth factor 1 receptor (Homo sapiens, UniProt P08069); experiment: Inhibition of IGF1R (unknown origin) by mobility shift assay
HT-29 [26] = experiment: Cytotoxicity against human HT-29 cells assessed as reduction in cell viability measured at 0.56 to 1.67 microg/ml by IncuCyte live-cell imaging assay; details: dose 0.56-1.67 µg/ml, TDE = time-dependent effect
[27] = target: Mast/stem cell growth factor receptor Kit (Homo sapiens, UniProt P10721); experiment: Inhibition of c-Kit (unknown origin) using FAM-labelled peptide and ATP incubated for 10 mins by mobility shift assay
FHC [28] = experiment: Cytotoxicity aganist human FHC at 0.19 ug/ml measured after 72 hrs by IncuCyte live-cell imaging assay

T1 sequence (P08581 whole entry): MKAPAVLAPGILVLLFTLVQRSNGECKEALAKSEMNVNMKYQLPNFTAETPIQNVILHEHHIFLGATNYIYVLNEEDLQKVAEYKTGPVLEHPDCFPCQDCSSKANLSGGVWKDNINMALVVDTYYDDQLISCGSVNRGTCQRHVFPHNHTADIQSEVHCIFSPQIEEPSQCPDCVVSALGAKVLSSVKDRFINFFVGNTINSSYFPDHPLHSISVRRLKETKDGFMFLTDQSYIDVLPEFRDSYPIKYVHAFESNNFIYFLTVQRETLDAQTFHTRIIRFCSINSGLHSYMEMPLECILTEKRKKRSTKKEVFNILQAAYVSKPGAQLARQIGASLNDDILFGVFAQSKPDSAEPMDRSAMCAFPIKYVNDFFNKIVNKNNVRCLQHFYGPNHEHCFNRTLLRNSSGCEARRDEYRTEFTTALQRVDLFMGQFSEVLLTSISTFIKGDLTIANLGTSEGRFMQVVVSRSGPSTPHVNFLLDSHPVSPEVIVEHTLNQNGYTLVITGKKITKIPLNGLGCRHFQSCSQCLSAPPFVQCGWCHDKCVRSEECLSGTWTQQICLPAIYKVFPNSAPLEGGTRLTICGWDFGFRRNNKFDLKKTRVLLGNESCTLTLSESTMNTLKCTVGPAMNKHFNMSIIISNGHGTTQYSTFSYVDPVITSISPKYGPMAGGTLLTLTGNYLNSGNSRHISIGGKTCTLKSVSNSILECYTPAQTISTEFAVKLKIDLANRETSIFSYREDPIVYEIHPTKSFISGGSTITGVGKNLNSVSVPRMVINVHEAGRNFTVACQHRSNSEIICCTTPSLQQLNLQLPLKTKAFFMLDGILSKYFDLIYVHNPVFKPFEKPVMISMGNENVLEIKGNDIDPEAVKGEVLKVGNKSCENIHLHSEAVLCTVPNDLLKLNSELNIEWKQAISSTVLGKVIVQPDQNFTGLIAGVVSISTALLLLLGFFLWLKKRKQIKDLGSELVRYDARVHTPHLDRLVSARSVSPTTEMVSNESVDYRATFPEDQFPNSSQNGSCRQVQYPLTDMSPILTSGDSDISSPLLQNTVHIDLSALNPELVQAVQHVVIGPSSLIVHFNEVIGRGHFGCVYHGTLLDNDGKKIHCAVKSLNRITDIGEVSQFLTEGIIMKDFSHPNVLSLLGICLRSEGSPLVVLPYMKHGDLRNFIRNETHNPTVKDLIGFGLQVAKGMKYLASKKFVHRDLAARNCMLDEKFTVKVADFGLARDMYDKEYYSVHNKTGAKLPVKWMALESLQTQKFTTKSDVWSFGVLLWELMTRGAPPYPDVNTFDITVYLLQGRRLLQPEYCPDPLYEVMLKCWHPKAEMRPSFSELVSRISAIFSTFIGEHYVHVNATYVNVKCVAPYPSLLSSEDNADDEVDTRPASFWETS
Sequence of Macrophage-stimulating protein receptor (Q04912 25-304 limits assumed): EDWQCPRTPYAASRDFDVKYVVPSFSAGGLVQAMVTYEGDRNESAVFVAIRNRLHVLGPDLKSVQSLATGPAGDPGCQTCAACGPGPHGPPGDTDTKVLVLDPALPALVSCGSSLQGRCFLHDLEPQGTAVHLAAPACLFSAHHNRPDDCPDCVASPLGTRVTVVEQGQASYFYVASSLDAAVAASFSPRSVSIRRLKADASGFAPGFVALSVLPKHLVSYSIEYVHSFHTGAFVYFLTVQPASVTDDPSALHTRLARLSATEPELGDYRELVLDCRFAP
Sequence of Macrophage-stimulating protein receptor (Q04912 310-1400 limits assumed): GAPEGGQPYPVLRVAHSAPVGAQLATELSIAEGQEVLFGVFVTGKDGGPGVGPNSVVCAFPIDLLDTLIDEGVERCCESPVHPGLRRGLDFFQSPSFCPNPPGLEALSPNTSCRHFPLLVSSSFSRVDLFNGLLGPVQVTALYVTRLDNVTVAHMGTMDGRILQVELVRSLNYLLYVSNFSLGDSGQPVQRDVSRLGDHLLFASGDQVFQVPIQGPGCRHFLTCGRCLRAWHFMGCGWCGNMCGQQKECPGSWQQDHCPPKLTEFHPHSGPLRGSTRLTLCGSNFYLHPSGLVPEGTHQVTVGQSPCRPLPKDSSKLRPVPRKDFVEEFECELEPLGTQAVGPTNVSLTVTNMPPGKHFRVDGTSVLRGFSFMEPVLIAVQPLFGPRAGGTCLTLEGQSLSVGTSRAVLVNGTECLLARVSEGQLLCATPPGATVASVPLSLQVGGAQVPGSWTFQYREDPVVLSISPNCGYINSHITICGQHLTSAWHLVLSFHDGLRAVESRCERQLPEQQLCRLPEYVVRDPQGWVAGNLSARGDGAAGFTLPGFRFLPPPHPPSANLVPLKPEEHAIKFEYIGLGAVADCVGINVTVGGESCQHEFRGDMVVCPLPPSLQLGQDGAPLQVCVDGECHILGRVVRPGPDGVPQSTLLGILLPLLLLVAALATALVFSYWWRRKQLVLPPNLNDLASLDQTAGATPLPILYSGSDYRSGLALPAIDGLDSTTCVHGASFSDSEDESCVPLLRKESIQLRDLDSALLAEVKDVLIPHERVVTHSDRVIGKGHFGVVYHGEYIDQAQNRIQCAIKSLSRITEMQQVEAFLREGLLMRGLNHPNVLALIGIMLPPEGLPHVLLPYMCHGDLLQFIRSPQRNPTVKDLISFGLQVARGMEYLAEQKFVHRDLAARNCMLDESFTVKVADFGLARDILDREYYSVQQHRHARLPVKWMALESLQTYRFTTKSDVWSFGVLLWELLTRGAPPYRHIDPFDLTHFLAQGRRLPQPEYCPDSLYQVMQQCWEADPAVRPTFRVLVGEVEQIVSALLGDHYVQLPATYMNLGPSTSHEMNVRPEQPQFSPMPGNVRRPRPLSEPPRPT
Sequence of Insulin-like growth factor 1 receptor (P08069 31-736 limits assumed): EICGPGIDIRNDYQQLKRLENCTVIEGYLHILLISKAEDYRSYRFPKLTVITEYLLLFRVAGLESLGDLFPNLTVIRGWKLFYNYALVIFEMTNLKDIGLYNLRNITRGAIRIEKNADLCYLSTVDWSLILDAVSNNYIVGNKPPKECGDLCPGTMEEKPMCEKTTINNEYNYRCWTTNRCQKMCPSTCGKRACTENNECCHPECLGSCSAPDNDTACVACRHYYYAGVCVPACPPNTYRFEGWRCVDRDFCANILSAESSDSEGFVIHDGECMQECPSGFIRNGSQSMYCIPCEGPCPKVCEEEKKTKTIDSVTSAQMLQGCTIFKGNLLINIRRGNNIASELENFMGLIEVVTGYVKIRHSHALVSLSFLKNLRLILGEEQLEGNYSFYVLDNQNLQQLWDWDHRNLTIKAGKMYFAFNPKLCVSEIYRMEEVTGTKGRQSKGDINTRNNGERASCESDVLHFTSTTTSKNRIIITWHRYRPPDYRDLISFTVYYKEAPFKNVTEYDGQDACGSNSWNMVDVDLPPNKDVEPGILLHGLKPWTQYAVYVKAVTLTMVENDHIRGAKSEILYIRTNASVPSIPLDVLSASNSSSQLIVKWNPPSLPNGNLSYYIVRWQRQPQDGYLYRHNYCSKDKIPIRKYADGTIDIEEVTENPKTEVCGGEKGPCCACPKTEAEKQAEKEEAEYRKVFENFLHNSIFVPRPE
Sequence of Insulin-like growth factor 1 receptor (P08069 741-1367 limits assumed): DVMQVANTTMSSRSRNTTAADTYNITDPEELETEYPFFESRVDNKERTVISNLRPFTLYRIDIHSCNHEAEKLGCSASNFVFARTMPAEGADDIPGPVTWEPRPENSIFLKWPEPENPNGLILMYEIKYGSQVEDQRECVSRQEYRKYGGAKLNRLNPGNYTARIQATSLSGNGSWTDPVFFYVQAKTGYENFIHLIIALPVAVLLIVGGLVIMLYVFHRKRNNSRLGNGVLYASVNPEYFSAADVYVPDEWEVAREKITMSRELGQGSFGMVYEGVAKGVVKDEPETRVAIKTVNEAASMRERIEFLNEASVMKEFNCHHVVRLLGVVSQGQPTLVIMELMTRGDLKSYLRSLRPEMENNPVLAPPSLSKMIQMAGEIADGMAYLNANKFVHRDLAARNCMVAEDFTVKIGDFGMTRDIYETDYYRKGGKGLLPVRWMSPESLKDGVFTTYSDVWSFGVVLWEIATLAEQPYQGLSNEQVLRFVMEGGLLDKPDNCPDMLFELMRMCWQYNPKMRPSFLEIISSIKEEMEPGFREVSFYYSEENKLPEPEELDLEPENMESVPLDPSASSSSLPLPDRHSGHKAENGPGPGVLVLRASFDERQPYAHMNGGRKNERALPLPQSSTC
Sequence of Proto-oncogene tyrosine-protein kinase Src (P12931 2-536 limits assumed): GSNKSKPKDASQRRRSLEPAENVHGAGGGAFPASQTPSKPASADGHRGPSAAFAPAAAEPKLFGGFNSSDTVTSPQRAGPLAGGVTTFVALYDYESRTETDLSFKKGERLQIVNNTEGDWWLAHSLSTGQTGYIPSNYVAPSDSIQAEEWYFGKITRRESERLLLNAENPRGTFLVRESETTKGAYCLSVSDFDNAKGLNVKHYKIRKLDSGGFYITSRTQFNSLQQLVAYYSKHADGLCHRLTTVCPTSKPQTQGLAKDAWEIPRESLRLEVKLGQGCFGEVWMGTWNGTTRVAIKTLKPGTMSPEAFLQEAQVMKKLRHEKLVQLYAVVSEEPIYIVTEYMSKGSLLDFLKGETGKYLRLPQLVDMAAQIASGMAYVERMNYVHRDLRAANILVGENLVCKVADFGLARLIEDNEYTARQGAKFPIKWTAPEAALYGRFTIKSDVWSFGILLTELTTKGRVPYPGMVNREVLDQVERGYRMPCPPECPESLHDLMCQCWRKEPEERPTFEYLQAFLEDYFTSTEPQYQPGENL

SMILES: COc1cc2c(Oc3ccc(NC(=O)NN4C(=O)CSC4c4ccc(F)cc4)cc3)ccnc2cc1OC1CCN(C(=O)NC2CCCCC2)CC1 (configuration not stated)
IC50 (HT-29 [1]): 3420 nM

SMILES: COc1cc2c(Oc3ccc(NC(=O)NN4C(=O)CSC4c4ccccc4)cc3)ccnc2cc1OC1CCN(C(=O)NC(C)C)CC1 (configuration not stated)
IC50 (HT-29 [1]): 1260 nM

SMILES: COc1cc2c(Oc3ccc(NC(=O)NN4C(=O)CSC4c4c(F)cccc4F)cc3)ccnc2cc1OC1CCN(C(=O)NC(C)C)CC1 (configuration not stated)
Activity (HT-29 [2]; dose 1-3 µg/ml, time 48-72 hrs): Dose-dependent effect | Activity (HT-29 [3]): 71.3% | Activity (FHC [4]): Toxic | IC50 [5]: > 10000 nM | IC50 [6]: 382 nM | Activity (HT-29 [7]): 71.5% | IC50 [8]: 632 nM | Activity (HT-29 [9]): 20.3% | Activity (HT-29 [10]): Active | Activity (HT-29 [11]): 4.3% | Activity (HT-29 [12]; dose 1-3 µg/ml, time 48-72 hrs, TDE = time-dependent effect): Tde | IC50 [13]: 384 nM | Activity (HT-29 [14]): 18.3% | Activity (HT-29 [15]): 71.2% | Activity (HT-29 [16]): 3.8% | Activity (HT-29 [17]): Dose-dependent effect | Activity (FHC [18]): 26.7% | Activity (HT-29 [19]): 19.7% | IC50 (HT-29 [1]): 310 nM | Activity (HT-29 [20]): 4.4% | IC50 [21]: 421 nM | IC50 [22]: 382 nM | IC50 [23]: 122 nM | Activity (HT-29 [24]): Active | IC50 [25]: > 10000 nM | Activity (HT-29 [26]): Tde | IC50 [27]: > 10000 nM

SMILES: CNC(=O)c1cc(Oc2ccc(NC(=O)Nc3ccc(Cl)c(C(F)(F)F)c3)c(F)c2)ccn1 [REGORAFENIB]
Activity (HT-29 [2]): Active | Activity (FHC [4]): Toxic | Activity (HT-29 [10]): inactive | AC50 (HT-29 [12]): Active | Activity (HT-29 [14]): 15.7% | Activity (HT-29 [15]): 78.5% | Activity (HT-29 [17]): inactive | Activity (FHC [28]): Toxic | Activity (FHC [18]): 13.5% | IC50 (HT-29 [1]): 2870 nM | Activity (HT-29 [20]): 2% | Activity (HT-29 [24]): Active

SMILES: CCNC(=O)N1CCC(Oc2cc3nccc(Oc4ccc(NC(=O)NN5C(=O)CSC5c5ccc(F)cc5)cc4)c3cc2OC)CC1 (configuration not stated)
IC50 (HT-29 [1]): 2250 nM

SMILES: COc1cc2c(Oc3ccc(NC(=O)NN4C(=O)CSC4c4ccc(F)cc4)cc3)ccnc2cc1OC1CCN(C(=O)NC(C)C)CC1 (configuration not stated)
IC50 (HT-29 [1]): 860 nM

SMILES: COc1cc2c(Oc3ccc(NC(=O)NN4C(=O)CSC4c4ccc(F)cc4)cc3)ccnc2cc1OC1CCN(C(=O)NCc2ccccc2)CC1 (configuration not stated)
IC50 (HT-29 [1]): 6600 nM

SMILES: CCCCNC(=O)N1CCC(Oc2cc3nccc(Oc4ccc(NC(=O)NN5C(=O)CSC5c5ccc(F)cc5)cc4)c3cc2OC)CC1 (configuration not stated)
IC50 (HT-29 [1]): 1700 nM

More lines, now with the values ahead:

IC50 (HT-29 [1]): > 10000 nM
SMILES: COc1cc2nccc(Sc3ccc(NC(=O)NN4C(=O)CSC4c4c(F)cccc4F)cc3)c2cc1OCC1CCN(C(=O)NC(C)C)CC1 (configuration not stated)

IC50 (HT-29 [1]): 420 nM
SMILES: COc1cc2c(Sc3ccc(NC(=O)NN4C(=O)CSC4c4c(F)cccc4F)cc3)ccnc2cc1OC1CCN(C(=O)NC(C)C)CC1 (configuration not stated)

IC50 (HT-29 [1]): 410 nM
SMILES: COc1cc2c(Oc3ccc(NC(=O)NN4C(=O)CSC4c4ccccc4F)cc3)ccnc2cc1OC1CCN(C(=O)NC(C)C)CC1 (configuration not stated)

IC50 (HT-29 [1]): > 10000 nM
SMILES: COc1cc2c(Sc3ccc(NC(=O)NN4C(=O)CSC4c4c(F)cccc4F)cc3)ccnc2cc1OC1CCCN(C(=O)NC(C)C)C1 (configuration not stated)

IC50 (HT-29 [1]): 670 nM
SMILES: COc1cc2c(Oc3ccc(NC(=O)NN4C(=O)CSC4c4cccc(F)c4)cc3)ccnc2cc1OC1CCN(C(=O)NC(C)C)CC1 (configuration not stated)

IC50 (HT-29 [1]): 910 nM
SMILES: COc1cc2c(Oc3ccc(NC(=O)NN4C(=O)CSC4c4c(F)cc(F)cc4F)cc3)ccnc2cc1OC1CCN(C(=O)NC(C)C)CC1 (configuration not stated)

IC50 (HT-29 [1]): > 10000 nM
SMILES: COc1cc2c(Oc3cccc(NC(=O)NN4C(=O)CSC4c4c(F)cccc4F)c3)ccnc2cc1OC1CCN(C(=O)NC(C)C)CC1 (configuration not stated)

IC50 (HT-29 [1]): 390 nM
SMILES: COc1cc2c(Sc3ccc(NC(=O)NN4C(=O)CSC4c4c(F)cccc4F)cc3)ccnc2cc1OCC1CCN(C(=O)NC(C)C)CC1 (configuration not stated)

IC50 (HT-29 [1]): 790 nM
SMILES: COc1cc2c(Oc3ccc(NC(=O)NN4C(=O)CSC4c4cccc(F)c4F)cc3)ccnc2cc1OC1CCN(C(=O)NC(C)C)CC1 (configuration not stated)

IC50 (HT-29 [1]): 5600 nM
SMILES: COc1cc2c(Sc3ccc(NC(=O)NN4C(=O)CSC4c4c(F)cccc4F)cc3)cc(N)nc2cc1OC1CCN(C(=O)NC(C)C)CC1 (configuration not stated)

IC50 (HT-29 [1]): 1060 nM
SMILES: COc1cc2c(Oc3ccc(NC(=O)NN4C(=O)CSC4c4ccc(F)c(F)c4)cc3)ccnc2cc1OC1CCN(C(=O)NC(C)C)CC1 (configuration not stated)

IC50 (HT-29 [1]): 950 nM
SMILES: COc1cc2c(Oc3ccc(NC(=O)NN4C(=O)CSC4c4ccc(F)cc4F)cc3)ccnc2cc1OC1CCN(C(=O)NC(C)C)CC1 (configuration not stated)
